Results from different studies.
Protocols differ between the studies behind these lines.
Target: Serine/threonine-protein kinase PAK 5 (PAK5, Homo sapiens, UniProt Q9P286)

SMILES	test	setting	endpoint	result
COc1cc(Nc2ncc(F)c(Nc3ccc4c(n3)NC(=O)C(C)(C)O4)n2)cc(OC)c1OC	binding	10 µM	inhibition	100%
Cn1cncc1[C@@](O)(COc1ccc(C#N)cc1-c1ccc(OC(F)(F)F)cc1)c1ccc(C#N)cc1	cell-free assay, competition with immobilised ligand	1 µM	remaining binding	100%
Cn1cc(-c2cc(F)cc(N3CCn4c(cc5c4CCCC5)C3=O)c2CO)cc(Nc2ccc(N3CCN(C4COC4)CC3)cn2)c1=O	enzyme activity, inhibitor	0.1 µM	inhibition	10%
COc1ncccc1-c1cnn2ccc(N3CCN(C(=O)OC(C)C)CC3)nc12	binding, competition with immobilised ligand	1 µM	remaining binding	100%
N#CC1(c2ccccn2)CCN(Cc2cc(C(=O)O)c(=O)n3ccccc23)CC1	cell-free assay, competition with immobilised ligand	1 µM	remaining binding	96%
Cn1cc(-c2cccc(N3CCc4c(sc5c4CC(C)(C)C5)C3=O)c2CO)cc(Nc2ccncn2)c1=O	enzyme activity, inhibitor	1 µM	inhibition	4%
C#Cc1n[nH]c2c(-c3cn(C(C)c4ccccn4)c(=O)[nH]c3=O)cc(F)cc12 (stereo not shown)	enzyme activity, inhibitor	1 µM	inhibition	-3.8%
Nc1ncc(-c2nc(N3CCOCC3)nc(N3CCOCC3)n2)c(C(F)F)n1	binding, competition with immobilised ligand	10 µM	remaining binding	52%
O=c1[nH]c2ccccc2n1C1CCN(Cc2ccc(-c3[nH]c4cc5ncnc5cc4nc3-c3ccccc3)cc2)CC1	cell-free assay	0.5 µM	remaining signal	110%
Cc1nn(C)cc1-c1nc2c(N3CCN(Cc4ccc(Cl)cc4)CC3)c(Cl)cnc2[nH]1	binding, competition with immobilised ligand	1 µM	remaining binding	83%
